Measurements reported in the RNAGym collection of RNA variant scans (doi:10.1126/science.aae0568).
Variants at the floor of the assay were thinned out.

B1: tRNA (parent)
chain: GUUCCGUUGGCGUAAUGGUAACGCGUCUCCCUCCUAAGGAGAAGACUGCGGGUUCGAGUCCCGUACGGAACG

Variants of: B1
Test: yeast fitness relative to wild type (ratio to wild type); higher = fitter; tRNA-Arg(CCU), competitive growth, 37 C, YPD
Method in brief: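 A pool of Saccharomyces cerevisiae strains, each with a tRNA-Arg(CCU) gene variant at the native genomic locus, was competed in YPD at 37°C for 24 hours across six parallel replicates. The variants had been chemically synthesised at a 3% per-site mutation rate over 69 sites, and gene amplicons before and after competition were read by 100-nucleotide paired-end sequencing. Darwinian fitness relative to wild type rested on changes in genotype frequencies. Genotypes required ≥ 100 starting reads, and estimates < 0.5 were set to 0.5.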

U3C G10A C46U U47A U54C and G9C A21G C66U A69U cannot be ordered by yeast fitness: ≤ 0.5 for the first, ≤ 0.5 for the second.

Going from A21U G56A to G18C C33A U54A C62A, the yeast fitness falls from 0.646 to 0.577.

Going from C31G C33G to C5G U7G A20G, the yeast fitness falls from 0.565 to ≤ 0.5.

C22U U32A C46G G52C C62U and C24A C33A C46U C60G cannot be ordered by yeast fitness: ≤ 0.5 for the first, ≤ 0.5 for the second.

Compared with C27G G38A G48C, U2A A20U U35C is lower in yeast fitness: 0.538 for the first, ≤ 0.5 for the second.

A14C A45U G48A C66G and A42C C55G A57C C62U cannot be ordered by yeast fitness: ≤ 0.5 for the first, ≤ 0.5 for the second.

First: U7C C46U C61A G63U G67A
Second: G44A A45G G51C C66U A69C
The yeast fitness of the first is lower: ≤ 0.5 for the first, 0.576 for the second.

First: U19A C22G G23C C30G C34A
Second: C34G C62A G63A
The yeast fitness of the first is higher: 0.519 for the first, ≤ 0.5 for the second.

First: G6C U16G G39C
Second: C5G A20G C46U
The yeast fitness of the first is lower: ≤ 0.5 for the first, 0.638 for the second.

Compared with C4A G12C U19C C24G A43U C61U, G6C G10A C27A C61U A65U is lower in yeast fitness: 0.532 for the first, ≤ 0.5 for the second.

U8A C29G A70G and C5A A14C C49A cannot be ordered by yeast fitness: ≤ 0.5 for the first, ≤ 0.5 for the second.

Going from G18C C33G C49A C55U to A14G A42C C62A, the yeast fitness falls from 0.517 to ≤ 0.5.

Compared with U32C C66A, C22U C24G C55U is lower in yeast fitness: 0.702 for the first, ≤ 0.5 for the second.

Compared with U2C U19C U54A A69C, G9C U35C C46U is higher in yeast fitness: ≤ 0.5 for the first, 0.601 for the second.

A21C C34G A36G C46A C66A A70G and C31A A37G G38A A40G cannot be ordered by yeast fitness: ≤ 0.5 for the first, ≤ 0.5 for the second.

Compared with U7A C46U U59C C62G A65U, U3C C11A U32G C61A C62A is higher in yeast fitness: ≤ 0.5 for the first, 0.587 for the second.

A14C U16A G63A and G23A C29A C61U cannot be ordered by yeast fitness: ≤ 0.5 for the first, ≤ 0.5 for the second.

Going from C5U G12C to G6C U13A C24U C31A U54C, the yeast fitness falls from 0.818 to ≤ 0.5.

Going from C5G G23C to G9A U26G A57U, the yeast fitness falls from 0.695 to 0.631.

First: U2G G63A
Second: C4G C30U
The yeast fitness of the first is higher: 0.876 for the first, 0.852 for the second.

U35A C49G C60A and C30U G39A A40G G67A cannot be ordered by yeast fitness: ≤ 0.5 for the first, ≤ 0.5 for the second.

Going from U16A A36U C46A to C4U U8C A36G G44C, the yeast fitness rises from ≤ 0.5 to 0.676.

Compared with G9A C11G C24G U32A G50A C61U G63C, U3C C24U A40G C46A is higher in yeast fitness: ≤ 0.5 for the first, 0.702 for the second.

First: G63A U64A
Second: C60U U64C
The yeast fitness of the first is higher: 0.864 for the first, 0.833 for the second.

Going from C4U A15U U28C to U7C A37G A42C C49G C66G A70U, the yeast fitness falls from 0.55 to ≤ 0.5.

Going from U32C A40U A43G to U26A C31U A65C, the yeast fitness rises from 0.684 to 0.691.

Compared with C4A G17A C27G C55U, G18C C29U is lower in yeast fitness: 0.62 for the first, 0.546 for the second.

Compared with U8G C24G G41A, U3G C31A G50A G67A is lower in yeast fitness: 0.553 for the first, ≤ 0.5 for the second.

Going from U7C A40U A42U U54A to U13G C31A, the yeast fitness rises from 0.661 to 0.833.

Compared with G18A A20U C31U, C27G A37C A42G G48C U59C is lower in yeast fitness: 0.545 for the first, 0.533 for the second.

Compared with G58A C60U C62A, C5A G41A A42C G50C A70G is lower in yeast fitness: 0.552 for the first, 0.502 for the second.

C5A U19C C27U C29G C34A A42C U54A and U8C A15U U28A C33G cannot be ordered by yeast fitness: ≤ 0.5 for the first, ≤ 0.5 for the second.

Going from G10C A21G G56U C66A to G9A A43U G56C, the yeast fitness falls from 0.727 to 0.536.

Going from G6C G10C C11U C55U C61G C62G to G25A U32A C46U A57U, the yeast fitness rises from ≤ 0.5 to 0.609.

Going from U3C G10C C55G to A15C U64C, the yeast fitness rises from ≤ 0.5 to 0.956.

First: C11U A20U G68A A70C
Second: G25A A37U U47G G56C
The yeast fitness of the first is lower: 0.515 for the first, 0.601 for the second.

U7A C11U A36U G58C and A15C G17C A36C G38C G48A cannot be ordered by yeast fitness: ≤ 0.5 for the first, ≤ 0.5 for the second.

Going from U19A G48A to C5U C11G C29G C46U, the yeast fitness falls from 1.05 to ≤ 0.5.

Going from C11A A45C U53C to U16C A45G, the yeast fitness rises from 0.645 to 0.919.

First: U2G C30G C62G
Second: C11U U13A A40C U64C
The yeast fitness of the first is higher: 0.591 for the first, ≤ 0.5 for the second.

Going from G9A C22U C30A C49A C55A C62U C66U to G12C A20C A43U, the yeast fitness rises from ≤ 0.5 to 0.632.

First: A20C C34A G63C
Second: A21C G56A
The yeast fitness of the first is lower: ≤ 0.5 for the first, 0.946 for the second.

First: A15U C46G C55A A69U
Second: G6A G9C A21C C30U A45U C55A
The yeast fitness of the first is lower: ≤ 0.5 for the first, 0.517 for the second.

C11U A36G C46U G56A and A43U A45G C55G cannot be ordered by yeast fitness: ≤ 0.5 for the first, ≤ 0.5 for the second.

First: A15C A37C U59C
Second: A37C G56A G68U
The yeast fitness of the first is higher: 0.814 for the first, 0.602 for the second.

Compared with C29G G50A, U8A A20C C62A is lower in yeast fitness: 0.605 for the first, ≤ 0.5 for the second.

First: C5G G12C C49U
Second: G6A U7A
The yeast fitness of the first is lower: 0.584 for the first, 0.749 for the second.

First: G41C G51C
Second: A15G
The yeast fitness of the first is lower: 0.52 for the first, 0.987 for the second.

G6A U7A C60G and C4A C5G C66U A70G cannot be ordered by yeast fitness: ≤ 0.5 for the first, ≤ 0.5 for the second.

Compared with C4U G9A U54A, A20U A43G G58A is higher in yeast fitness: ≤ 0.5 for the first, 0.91 for the second.

A37C A42G G44A G67A and C34A A57C cannot be ordered by yeast fitness: ≤ 0.5 for the first, ≤ 0.5 for the second.

C11A G48A C55U and C27A C29G C49G G51C U54C cannot be ordered by yeast fitness: ≤ 0.5 for the first, ≤ 0.5 for the second.

First: A45C G63A
Second: U2C C4U A36G G44C
The yeast fitness of the first is higher: 0.85 for the first, 0.615 for the second.

Going from C27G G41A to A21G C22U C30G G51A A69U, the yeast fitness falls from 1.03 to 0.551.

Going from C4U A14G G48C to G6A C11A A37G G68C, the yeast fitness falls from 0.659 to 0.562.

Going from A21G G23A C27U to C11U U28A C62G, the yeast fitness falls from 0.75 to ≤ 0.5.

A15G A57C C62A and A14C A43G A69C cannot be ordered by yeast fitness: ≤ 0.5 for the first, ≤ 0.5 for the second.

Compared with G18C A21G G67A, G12C A69C A70U is higher in yeast fitness: ≤ 0.5 for the first, 0.688 for the second.

A20G C27U U28G G68A and G10C G17A A42U cannot be ordered by yeast fitness: ≤ 0.5 for the first, ≤ 0.5 for the second.

Going from U7G A14U U26A C61A to A20C C27U A40C, the yeast fitness rises from ≤ 0.5 to 0.63.

Compared with G12A C33U A36C C55G, C11A C24G is higher in yeast fitness: ≤ 0.5 for the first, 0.52 for the second.

Compared with C5U A45C A70U, G6A G17C U19C C29A A70G is lower in yeast fitness: 0.813 for the first, ≤ 0.5 for the second.

First: G18C C27G G48A C66G G67A
Second: C4G C5U C11U
The yeast fitness of the first is lower: ≤ 0.5 for the first, 0.505 for the second.

First: G12U G23A A36G G39A
Second: A36U G41C
The yeast fitness of the first is lower: ≤ 0.5 for the first, 0.686 for the second.

Going from C4U U32A G41C A43C to C27G C33G G44A, the yeast fitness rises from ≤ 0.5 to 0.669.

Going from C27U A42U C61G to A43C G63A, the yeast fitness rises from 0.545 to 0.929.

U26C A45U G68C and U7A U8G C30G C66U cannot be ordered by yeast fitness: ≤ 0.5 for the first, ≤ 0.5 for the second.

Going from U7C G12A U13G A14C U35C C49U to C27U C31U G48A, the yeast fitness rises from ≤ 0.5 to 1.

Compared with A15C U35G A57G C66G, C24G C30U C31A is lower in yeast fitness: 0.56 for the first, ≤ 0.5 for the second.

Compared with U19C G48C G56A A69C, A14U C24U U64C is lower in yeast fitness: 0.642 for the first, ≤ 0.5 for the second.

First: C4G A20U C31G C62A
Second: C29U A45C G63A
The yeast fitness of the first is lower: ≤ 0.5 for the first, 0.578 for the second.

Compared with C5G G23A U32C C61A, C55A C62A is higher in yeast fitness: ≤ 0.5 for the first, 0.518 for the second.

Going from A40G C61G to A15C C31U G68C, the yeast fitness falls from 0.628 to ≤ 0.5.

First: C5U A21C
Second: C29U G63A A70U
The yeast fitness of the first is higher: 0.897 for the first, 0.6 for the second.

Compared with U2C U16C C27G C55U U59G, A36C U47A G56U is higher in yeast fitness: ≤ 0.5 for the first, 0.617 for the second.

Going from C4A U7A C31A C55A to C49U C55A C60A, the yeast fitness falls from 0.717 to ≤ 0.5.

First: A20G A43G
Second: U2A U16A C55G C60A
The yeast fitness of the first is higher: 1.07 for the first, ≤ 0.5 for the second.

Compared with C5A C22G C49G G68C, C29G U47G A57G A69U is lower in yeast fitness: 0.578 for the first, ≤ 0.5 for the second.

First: U26A C31G G63C
Second: A43G G63U U64A
The yeast fitness of the first is lower: ≤ 0.5 for the first, 0.567 for the second.

A15C G52C U64A and C4U C33U G44A cannot be ordered by yeast fitness: ≤ 0.5 for the first, ≤ 0.5 for the second.

A40G A43U C49U C66U and G51A A57U A65U cannot be ordered by yeast fitness: ≤ 0.5 for the first, ≤ 0.5 for the second.

G9A C24A G38A and G6A U8C G18C A21C C33A cannot be ordered by yeast fitness: ≤ 0.5 for the first, ≤ 0.5 for the second.

Going from C33G C60A to C11U G44C, the yeast fitness rises from 0.715 to 0.974.

In the case of C27U C33U U47A A70C, the yeast fitness is reported as ≤ 0.5.
